Laboratory results as given in ChEMBL document CHEMBL1127013, “Glycosylated derivatives of benzophenone, benzhydrol, and benzhydril as potential venous antithrombotic agents” (1993).

Experiments:
Type in all cases: functional
Rattus norvegicus [1] = assay: Effective dose administered by intravenous route before injection of thrombogenic agent in rat model
In short: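 Intravenous dosing in rats at various times before the factor Xa thrombogenic challenge. Thrombus was isolated from the vein segment, dried 24 h at 55 °C and weighed. ED50 was calculated by linear regression with 95% confidence limits.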

Rattus norvegicus [2] = assay: Percentage reduction of thrombus formation by weight in rat (intraperitoneal administration); parameters: concentration or dose not given beside the values
In short: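 Rat venous stasis thrombosis model using a factor Xa thrombogenic challenge 4 h after intraperitoneal dosing in carboxymethylcellulose at 5 mL/kg. Dose was 100 mg/kg when the mouse lethal dose exceeded 800 mg/kg, otherwise 1/10 of LD50. Body temperature was kept near 37 °C. Thrombus was excised from the split vein, dried 24 h at 55 °C and weighed. Read-out is % reduction in thrombus weight, with 5–10 rats per lot.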

Rattus norvegicus [3] = assay: Antithrombotic activity was determined at 100 mg/kg for nonlethal dose in rat
In short: (§1)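 Rats received 100 mg/kg intraperitoneally in (carboxymethyl)cellulose (5 mL/kg), for substances with a mouse lethal dose above 800 mg/kg. Factor Xa was injected 4 h later to induce venous thrombosis, with body temperature near 37 °C. Clamps were placed 15 min after partial flow was restored. The thrombus was excised, dried 24 h at 55 °C and weighed. The result is % reduction of thrombus weight, with 5–10 rats per lot.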

Rattus norvegicus [4] = assay: Antithrombotic activity at 100 mg/kg for nonlethal dose in rat; in short: as §1
Rattus norvegicus [5] = assay: Antithrombotic activity at 100 mg/kg in rat; in short: as §1
Rattus norvegicus [6] = assay: Effective dose administered orally (4h before injection of the thrombotic stimulus) with reduced thrombus weight in dose-related manner; settings: po
Rattus norvegicus [7] = assay: Antithrombotic activity at 1/10 mg/kg in rat
In short: (§2)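 Rat venous thrombosis model with factor Xa as the thrombogenic stimulus, injected 4 h after intraperitoneal dosing in (carboxymethyl)cellulose vehicle (5 mL/kg). Dose was 1/10 of the mouse LD50. Body temperature was kept near 37 °C. The vein was clamped 15 min after partial flow was restored. The thrombus was dried 24 h at 55 °C and weighed. The result is % reduction of thrombus weight, with 5–10 rats per lot.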

Rattus norvegicus [8] = assay: Antithrombotic activity at 1/10 mg/kg for lethal dose in rat; in short: as §2

| Structure (SMILES) | Activity (Rattus norvegicus [2]) | LD0 (Rattus norvegicus [3]) | further results |
| --- | --- | --- | --- |
| O=C(O)C1OC(OC2C(COS(=O)(=O)O)OC(CO)C(NS(=O)(=O)O)C2O)C(OS(=O)(=O)O)C(O)C1CO (centres undefined) | – | – | ED50 (Rattus norvegicus [1]): 0.15 mg/kg |
| COc1ccc(C(=O)c2ccc(O[C@@H]3OC[C@@H](O)[C@H](O)[C@H]3O)cc2)cc1 | 44% | >800 mg | – |
| O[C@@H]1[C@@H](O)[C@H](Oc2ccc(Cc3ccccc3Cl)cc2)OC[C@H]1O | 0% | >800 mg | – |
| Cc1cc(C(=O)c2ccccc2C)ccc1O[C@@H]1OC[C@@H](O)[C@H](O)[C@H]1O | 62% | – | – |
| Cc1ccc(O[C@@H]2OC[C@@H](O)[C@H](O)[C@H]2O)c(C(=O)c2ccccc2C)c1 | 0% | >800 mg | – |
| O=[N+]([O-])c1cccc(Cc2ccc(O[C@@H]3OC[C@@H](O)[C@H](O)[C@H]3O)cc2)c1 | 32% | >800 mg | – |
| O=C(c1ccc(Cl)cc1)c1cccc(O[C@@H]2OC[C@@H](O)[C@H](O)[C@H]2O)c1 | 0% | – | LD50 (Rattus norvegicus [4]): 220 mg |
| O=C(c1ccc(O[C@@H]2OC[C@@H](O)[C@H](O)[C@H]2O)cc1)c1cccc([N+](=O)[O-])c1 | 39% | >800 mg | – |
| O=C(c1ccccc1)c1ccc(O[C@@H]2O[C@H](CO)[C@@H](O)[C@H](O)[C@H]2O)cc1 | 25% | >800 mg | – |
| O=[N+]([O-])c1cccc(C(O)c2ccc(O[C@@H]3OC[C@@H](O)[C@H](O)[C@H]3O)cc2)c1 (some centres undefined) | 63% | – | LD50 (Rattus norvegicus [5]): 600 mg |
| O[C@@H]1[C@@H](O)[C@H](Oc2ccc(Cc3ccccc3)cc2)OC[C@H]1O | 12% | >800 mg | – |
| O=[N+]([O-])c1ccc(Cc2ccc(O[C@@H]3OC[C@@H](O)[C@H](O)[C@H]3O)cc2)cc1 | 80% | – | ED50 (Rattus norvegicus [6]): 24 mg/kg; LD50 (Rattus norvegicus [5]): 650 mg |
| O=C(c1ccc([N+](=O)[O-])cc1)c1cccc(O[C@@H]2OC[C@@H](O)[C@H](O)[C@H]2O)c1 | 61% | >800 mg | – |
| O=C(c1ccc(O[C@@H]2OC[C@@H](O)[C@H](O)[C@H]2O)cc1)c1ccc([N+](=O)[O-])cc1 | 0% | >800 mg | – |
| OC(c1ccc(Cl)cc1)c1ccc(O[C@@H]2OC[C@@H](O)[C@H](O)[C@H]2O)cc1 (some centres undefined) | 39% | >800 mg | – |
| O=C(c1ccc(O[C@@H]2OC[C@@H](O)[C@H](O)[C@H]2O)cc1)c1ccccc1Cl | 76% | >800 mg | – |
| COc1ccc(Cc2ccc(O[C@@H]3OC[C@@H](O)[C@H](O)[C@H]3O)cc2)cc1 | 43% | >800 mg | – |
| Cc1cc(C(O)c2ccccc2C)ccc1O[C@@H]1OC[C@@H](O)[C@H](O)[C@H]1O (some centres undefined) | 14% | – | LD50 (Rattus norvegicus [5]): 450 mg |
| Cc1ccccc1C(=O)c1cccc(O[C@@H]2OC[C@@H](O)[C@H](O)[C@H]2O)c1 | 0% | >800 mg | – |
| O=C(c1ccc(Cl)cc1)c1ccc(O[C@@H]2O[C@H](CO)[C@H](O)[C@H](O)[C@H]2O)cc1 | 0% | >800 mg | – |
| O=[N+]([O-])c1ccc(C(O)c2ccc(O[C@@H]3OC[C@@H](O)[C@H](O)[C@H]3O)cc2)cc1 (some centres undefined) | 80% | >800 mg | ED50 (Rattus norvegicus [1]): 17.8 mg/kg; ED50 (Rattus norvegicus [6]): 48 mg/kg |
| O[C@@H]1[C@@H](O)[C@H](Oc2ccc(Cc3ccc(Cl)cc3)cc2)OC[C@H]1O | 22% | >800 mg | – |
| O=C(c1ccc(O[C@@H]2O[C@H](CO)[C@H](O)[C@H](O)[C@H]2O)cc1)c1ccc([N+](=O)[O-])cc1 | 0% | >800 mg | – |
| O=C(c1ccc(O[C@@H]2OC[C@@H](O)[C@H](O)[C@H]2O)cc1)c1ccc(C(F)(F)F)cc1 | 0% | >800 mg | – |

| Structure (SMILES) | Activity (Rattus norvegicus [2]) | LD0 (Rattus norvegicus [3]) | further results |
| --- | --- | --- | --- |
| O[C@@H]1[C@@H](O)[C@H](Oc2cccc(Cc3ccc(Cl)cc3)c2)OC[C@H]1O | 46% | – | LD50 (Rattus norvegicus [5]): 500 mg |
| O[C@@H]1[C@@H](O)[C@H](Oc2ccc(Cc3ccc(Cl)cc3Cl)cc2)OC[C@H]1O | 25% | – | LD50 (Rattus norvegicus [5]): 640 mg |
| O[C@@H]1[C@@H](O)[C@H](Oc2cccc(Cc3ccccc3)c2)OC[C@H]1O | 39% | – | LD50 (Rattus norvegicus [5]): 200 mg |
| O=C(c1ccc(Cl)cc1)c1ccc(O[C@@H]2OC[C@@H](O)[C@H](O)[C@H]2O)cc1 | 37% | >800 mg | – |
| O=C(c1ccc(O[C@@H]2O[C@H](CO)[C@@H](O)[C@H](O)[C@@H]2O)cc1)c1ccc([N+](=O)[O-])cc1 | 0% | >800 mg | – |
| OC(c1ccc(O[C@@H]2OC[C@@H](O)[C@H](O)[C@H]2O)cc1)c1ccc(Cl)cc1Cl (some centres undefined) | 37% | – | LD50 (Rattus norvegicus [5]): 350 mg |
| O=C(c1ccccc1)c1cccc(O[C@@H]2OC[C@@H](O)[C@H](O)[C@H]2O)c1 | 60% | >800 mg | – |
| O=C(c1ccc(OC2O[C@H](CO)[C@@H](O[C@@H]3O[C@H](CO)[C@H](O)[C@H](O)[C@H]3O)[C@H](O)[C@H]2O)cc1)c1ccc([N+](=O)[O-])cc1 (some centres undefined) | 0% | >800 mg | – |
| OC(c1ccccc1)c1ccc(O[C@@H]2OC[C@@H](O)[C@H](O)[C@H]2O)cc1 (some centres undefined) | 37% | >800 mg | – |
| O=C(c1ccc(O[C@H]2O[C@H](CO)[C@@H](O)[C@H](O)[C@@H]2O)cc1)c1ccc([N+](=O)[O-])cc1 | 0% | >800 mg | – |
| O=C(c1ccccc1)c1ccc(O[C@@H]2OC[C@@H](O)[C@H](O)[C@H]2O)cc1 | 77% | – | LD50 (Rattus norvegicus [7]): 750 mg |
| O=C(c1ccc(O[C@@H]2O[C@H](CO)[C@@H](O)[C@H](O)[C@H]2O)cc1)c1ccc([N+](=O)[O-])cc1 | 0% | >800 mg | – |
| OC(c1ccc(O[C@@H]2OC[C@@H](O)[C@H](O)[C@H]2O)cc1)c1ccccc1Cl (some centres undefined) | 51% | >800 mg | – |
| C[C@@H]1O[C@H](Oc2ccc(C(=O)c3ccc([N+](=O)[O-])cc3)cc2)[C@H](O)[C@H](O)[C@H]1O | 0% | >800 mg | – |
| Cc1ccc(C(=O)c2cccc(O[C@@H]3OC[C@@H](O)[C@H](O)[C@H]3O)c2)cc1 | 0% | >800 mg | – |
| N#Cc1ccc(C(=O)c2ccc(O[C@@H]3OC[C@@H](O)[C@H](O)[C@H]3O)cc2)cc1 | 0% | – | – |
| O=C(c1ccc(O[C@H]2OC[C@@H](O)[C@H](O)[C@H]2O)cc1)c1ccc([N+](=O)[O-])cc1 | 38% | – | LD50 (Rattus norvegicus [8]): 600 mg |
| OC(c1ccccc1)c1cccc(O[C@@H]2OC[C@@H](O)[C@H](O)[C@H]2O)c1 (some centres undefined) | 19% | >800 | – |
| OC(c1ccc(Cl)cc1)c1cccc(O[C@@H]2OC[C@@H](O)[C@H](O)[C@H]2O)c1 (some centres undefined) | 0% | >800 mg | – |
| O=C(c1ccc(O[C@@H]2O[C@H](CO)[C@H](O[C@@H]3O[C@H](CO)[C@@H](O)[C@H](O)[C@H]3O)[C@H](O)[C@H]2O)cc1)c1ccc([N+](=O)[O-])cc1 | 17% | >800 mg | – |
| O=C(c1ccc(Cl)cc1)c1ccc(O[C@@H]2O[C@H](CO)[C@@H](O)[C@H](O)[C@H]2O)cc1 | 0% | >800 mg | – |
| Cc1ccc(C(=O)c2ccc(O[C@@H]3OC[C@@H](O)[C@H](O)[C@H]3O)cc2)cc1 | 0% | >800 mg | – |
| O=C(c1ccc(O[C@@H]2OC[C@@H](O)[C@H](O)[C@H]2O)cc1)c1ccc(Cl)cc1Cl | 18% | >800 mg | – |
